From PubChem BioAssay
Shown are actives, neighbours in structure and some others; about 0.98% of the full set was active somewhere.
S1P3 antag-1: S1P3 (human) receptor antagonism; Q99500; CHO S1P3 NFAT-BLA reporter, FRET fluorescence, antagonist mode; inhibition, % at 4.98 µM; 170,000 tested, 0.27% active; AID 485;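 active = inhibition above the plate cutoff, the mean inhibition of test wells on that plate plus 3 SD, cut at about 28% in these data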;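 also: cells challenged with S1P at its EC80 of 0.8 µM; blue over green emission ratio from cleaved BLA substrate after 4 h stimulation; 0% = S1P-stimulated wells and 100% = unstimulated DMSO-only wells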
Target sequence (Q99500 whole entry, looked up): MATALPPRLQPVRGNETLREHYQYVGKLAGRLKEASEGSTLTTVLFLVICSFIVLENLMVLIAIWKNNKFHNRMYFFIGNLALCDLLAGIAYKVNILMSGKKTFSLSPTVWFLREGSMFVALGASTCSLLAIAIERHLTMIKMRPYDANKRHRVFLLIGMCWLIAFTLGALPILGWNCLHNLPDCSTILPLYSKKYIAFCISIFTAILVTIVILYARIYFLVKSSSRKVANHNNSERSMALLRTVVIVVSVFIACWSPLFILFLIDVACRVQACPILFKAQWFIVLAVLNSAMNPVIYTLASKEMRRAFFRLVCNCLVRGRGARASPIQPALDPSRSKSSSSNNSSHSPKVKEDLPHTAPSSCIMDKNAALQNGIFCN
BB579 growth dn: chemicals that inhibit yeast BB579 growth in restrictive medium (lifespan-shortening candidates) | S. cerevisiae BB579 growth, OD615, 48 h | inhibition, % at 10 µM | 140,000 tested, 0.51% active;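 active = inhibition above a set limit, 3 SD over the mean compound inhibition, cut at about 44% in these data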
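System: DeaD yeast strain BB579; buffer or medium: CSMM-D dextrose restrictive medium; technique: OD at 615 nm; schedule: 4 h cell preincubation, 48 h compound exposure, 30 °C humidified; doses: single 10 µM dose; controls: amphotericin B 10 µg/mL, positive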
Yeast lifespan up: yeast lifespan extension. S. cerevisiae growth with nicotinamide, OD615; deaD strain in restrictive glucose medium. inhibition of the nicotinamide effect, % at 10 µM. 130,000 tested, 0.68% active;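 active = inhibition above a set limit, placed 3 SD over the median of all compounds, cut at about 26% in these data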;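 also: 0% = nicotinamide-treated wells and 100% = cells grown without nicotinamide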
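Assay system: DeaD-strain S. cerevisiae. Medium: CSMM-D glucose medium, restrictive. Reagent: nicotinamide, 1.5 mM, co-present with compound. Compound: 10 µM single point, 0.25% DMSO. Schedule: culture preincubation 4 h, compound exposure 48 h, both 30 °C. Detection: absorbance at 615 nm.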
S1P3 antag-2: human S1P3 receptor antagonism, confirmation. shares compounds with S1P3 antag-1. CHO S1P3 NFAT-BLA reporter, FRET, antagonist mode. inhibition, % at 4.98 µM. 240 tested, 30% active;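 active = inhibition above the hit threshold that was computed for the earlier primary screen, cut at about 30% in these data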;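 also: 0% = S1P-stimulated wells and 100% = unstimulated DMSO-only wells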
* = called active by the depositor.

For CC(C)N(Cc1ccccc1)C(=S)NC(=O)C1(C)CC1(Cl)Cl (stereo unspecified) the results were S1P3 antag-1 -3.
`Cc1ccc(NC(=O)c2sc(=S)n(-c3cc(C)ccc3F)c2N)cc1` gave S1P3 antag-1 30* and S1P3 antag-2 6.
Screening CCCc1nc2ccccc2c(C(=O)OC(C)C(=O)NCc2ccc3c(c2)OCO3)c1CC (stereo unspecified) returned S1P3 antag-1 31*, BB579 growth dn -42, Yeast lifespan up 0 and S1P3 antag-2 11.
`C(=N\NC1=Nc2cccc3cccc1c23)/c1ccccn1` gave S1P3 antag-1 29* and S1P3 antag-2 19.
Screening Cc1ccc2cc(CCNC(=O)c3ccc(S(=O)(=O)N4CCCCC4)cc3)c(=O)[nH]c2c1 returned S1P3 antag-1 -11.
For Cc1cc(=O)oc2c(C(=O)/C=C\c3cccs3)c(O)ccc12 the results were S1P3 antag-1 7, BB579 growth dn -32 and Yeast lifespan up 23.
For COc1ccccc1-c1nc(NC(C)=O)n[nH]1 the results were BB579 growth dn -22 and Yeast lifespan up 1.
For O=C(/C=C/c1ccco1)Nc1ccc(Oc2ccc(Cl)cc2)cc1 the results were BB579 growth dn -66 and Yeast lifespan up -5.
CCCOc1ccc(/C=N\NC(=O)CCc2n[nH]c(=O)[nH]c2=O)cc1OC was read as S1P3 antag-1 29* and S1P3 antag-2 -12.
Screening Cc1ccc(/C=N/NC(=O)CNC(=O)c2ccc(C)c([N+](=O)[O-])c2)o1 returned S1P3 antag-1 0.
For COc1ccccc1-[n+]1c(C)cc(/C=C2\Sc3ccccc3N2C)cc1C the results were S1P3 antag-1 57* and S1P3 antag-2 39*.
O=C(ON=C1CCN(S(=O)(=O)c2ccccc2)CC1)c1ccccc1 was read as BB579 growth dn -40 and Yeast lifespan up -20.
For O=C(Oc1c(CN2CCOCC2)cc(Cl)c2cccnc12)c1cccs1 the results were S1P3 antag-1 -14.
`O=C(N/N=C\C=C\c1ccco1)C1COc2ccccc2O1` (stereo unspecified) gave S1P3 antag-1 28* and S1P3 antag-2 -9.
For CC1CC2=C(C(=O)O1)C(c1ccccc1)Nc1ccccc1N2 (stereo unspecified) the results were S1P3 antag-1 -5, BB579 growth dn 19 and Yeast lifespan up -1.
OC(CNCCCCNCC(O)C(F)(F)F)C(F)(F)F (stereo unspecified) was read as S1P3 antag-1 -8.
`CCOc1nc(-c2ccc(Cl)cc2)nc2ccccc12` gave S1P3 antag-1 39*, BB579 growth dn -32, Yeast lifespan up -2 and S1P3 antag-2 -4.
`Cc1[nH]nc(-c2ccc(O)cc2O)c1Oc1ccccc1` gave BB579 growth dn -27 and Yeast lifespan up -6.
CCN1/C(=C/c2ccc3cc(C)ccc3[n+]2CC)Sc2cc(C)c(C)cc21 was read as S1P3 antag-1 31* and S1P3 antag-2 21.
For CN(C)CCCN1C(=O)c2cccc3c([N+](=O)[O-])ccc(c23)C1=O the results were S1P3 antag-1 33*, BB579 growth dn -13, Yeast lifespan up 2 and S1P3 antag-2 0.
Screening CCCCC[C@H](O)/C=C/[C@H]1C=CC(=O)[C@@H]1C/C=C\CCCC(=O)O returned S1P3 antag-1 10, BB579 growth dn -25 and Yeast lifespan up -2.
`Cc1c(-n2c(-c3ccccc3Cl)n[nH]c2=S)c(=O)n(-c2ccccc2)n1C` gave S1P3 antag-1 -1.
`CCc1[nH]nc2c1C(c1ccsc1)C(C#N)=C(N)O2` (stereo unspecified) gave BB579 growth dn -19.
For CC(C)c1ccc(Nc2nnc(SC3CCOC3=O)s2)cc1 (stereo unspecified) the results were S1P3 antag-1 10, BB579 growth dn -4 and Yeast lifespan up -4.
Cc1ccc(C(=O)N(C)c2ccc(OCC(=O)N3c4ccc(C)cc4C4CN(C)CCC43)cc2)cc1 (stereo unspecified) was read as S1P3 antag-1 -19.
